In ChEMBL document CHEMBL4020842, “Discovery of N1-(4-((7-Cyclopentyl-6-(dimethylcarbamoyl)-7 H-pyrrolo[2,3- d]pyrimidin-2-yl)amino)phenyl)- N8-hydroxyoctanediamide as a Novel Inhibitor Targeting Cyclin-dependent Kinase 4/9 (CDK4/9) and Histone Deacetlyase1 (HDAC1) against Malignant Cancer” (J Med Chem, 2018):
Active and inactive are the calls of the source. No cut-off for these calls is given here.

Tests used:
[1] = MRT (0 to infinity) in Sprague-Dawley rat at 20 mg/kg, po administered as single dose by HPLC analysis; format: ADME, organism-based; details: in vivo
[2] = system: Hep 3B2; assay: Induction of apoptosis in human Hep3B cells assessed as necrotic cells at 1 uM after 48 hrs by annexin V-FITC/propidium iodide staining based flow cytometry (reference value: 4.97%); format: functional
[3] = system: NCI-H1299; assay: Cytotoxicity against human NCI-H1299 cells assessed as reduction in cell viability after 72 hrs by CCK8 assay; format: functional, cell-based; details: NCI-H1299, 72 h
[4] = Aqueous solubility in water at 1 mg using acid formulation sonicated for 24 hrs and incubated under unstirred condition for 24 hrs by HPLC method; format: physicochemical
[5] = Half life in Sprague-Dawley rat at 20 mg/kg, ip administered as single dose by HPLC analysis; format: ADME, organism-based; details: in vivo
[6] = biological target: T1, Histone deacetylase 1 (Homo sapiens, UniProt Q13547); assay: Inhibition of HDAC1 in human HepG2 cells assessed as increase in p53 phosphorylation at Ser15 residue at 1 to 5 uM after 48 hrs by Western blot method; format: cell-based
T1 sequence (Q13547 whole entry): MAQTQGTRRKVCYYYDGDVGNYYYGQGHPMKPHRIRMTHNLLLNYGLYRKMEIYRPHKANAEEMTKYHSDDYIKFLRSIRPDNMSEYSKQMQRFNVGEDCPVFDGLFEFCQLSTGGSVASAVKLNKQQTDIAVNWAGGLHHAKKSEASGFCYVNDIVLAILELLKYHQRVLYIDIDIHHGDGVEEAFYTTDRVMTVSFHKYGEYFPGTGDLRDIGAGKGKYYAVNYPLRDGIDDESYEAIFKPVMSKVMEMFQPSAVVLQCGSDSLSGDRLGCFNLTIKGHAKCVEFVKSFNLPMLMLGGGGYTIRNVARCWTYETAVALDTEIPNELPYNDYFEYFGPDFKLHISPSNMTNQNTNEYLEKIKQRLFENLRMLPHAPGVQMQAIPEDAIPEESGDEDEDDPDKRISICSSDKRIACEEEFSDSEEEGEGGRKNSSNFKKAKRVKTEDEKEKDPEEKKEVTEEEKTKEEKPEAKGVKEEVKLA

[7] = biological target: T1, Histone deacetylase 1; assay: Inhibition of HDAC1 in human A549 cells assessed as increase in acetylated histone-H3 level at 0.1 to 1 uM after 24 hrs by immunofluorescence assay; format: cell-based
[8] = system: A549; assay: Induction of apoptosis in human A549 cells assessed as live cells at 5 uM after 48 hrs by annexin V-FITC/propidium iodide staining based flow cytometry (reference value: 92.7%); format: functional
[9] = AUC (0 to infinity) in Sprague-Dawley rat at 20 mg/kg, po administered as single dose by HPLC analysis; format: ADME, organism-based; parameters: dose 20 mg/kg, time infinity, route oral; details: in vivo
[10] = system: T47D; assay: Induction of apoptosis in human T47D cells assessed as live cells at 1 uM after 48 hrs by annexin V-FITC/propidium iodide staining based flow cytometry (reference value: 85.3%); format: functional
[11] = system: T47D; assay: Downregulation of CDK4 protein expression in human T47D cells after 48 hrs by Western blot method; format: functional, cell-based
Outline: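 Treated cells were lysed and CDK4 and cyclin D1 protein levels were assessed by Western blot.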

[12] = system: NCI-H460; assay: Cell cycle arrest in human NCI-H460 cells assessed as accumulation at G2 phase at 2.5 to 10 uM after 24 hrs by propidium iodide staining based flow cytometry; format: functional
Outline: (§1)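 Cells were exposed for 24 h to a range of concentrations (625 nM, 2.5 and 10 µM), with DMSO vehicle as control. They were then stained with propidium iodide and analysed by flow cytometry to obtain the percentages of cells in G0/G1, S and G2 phases.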

[13] = biological target: T1, Histone deacetylase 1; assay: Inhibition of HDAC1 in human MDA-MB-231 cells assessed as increase in acetylated-histone H3 level at 1 to 5 uM after 48 hrs by Western blot method; format: cell-based
[14] = system: HepG2; assay: Cell cycle arrest in human HepG2 cells assessed as accumulation at G0/G1 phase at 625 nM after 24 hrs by propidium iodide staining based flow cytometry; format: functional; outline: as §1
[15] = biological target: CDK4/CDK9 (Homo sapiens) (UniProt P11802+P50750); assay: Inhibition of CDK4/CDK9 in human NCI-H460 cells assessed as reduction in Rb phosphorylation at Ser807/811 residues at 1 uM after 48 hrs by Western blot method; format: cell-based
CDK4/CDK9 (Homo sapiens), sequence (P11802 whole entry, looked up): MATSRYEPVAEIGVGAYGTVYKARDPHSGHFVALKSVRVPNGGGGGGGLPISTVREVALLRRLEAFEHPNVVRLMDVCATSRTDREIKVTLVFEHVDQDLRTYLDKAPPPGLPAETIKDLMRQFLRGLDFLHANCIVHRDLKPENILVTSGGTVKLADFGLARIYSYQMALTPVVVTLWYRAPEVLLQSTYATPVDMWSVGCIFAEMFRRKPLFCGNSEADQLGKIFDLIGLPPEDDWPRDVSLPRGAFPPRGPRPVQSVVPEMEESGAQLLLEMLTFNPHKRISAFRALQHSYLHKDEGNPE
CDK4/CDK9 (Homo sapiens), sequence (P50750 whole entry, looked up): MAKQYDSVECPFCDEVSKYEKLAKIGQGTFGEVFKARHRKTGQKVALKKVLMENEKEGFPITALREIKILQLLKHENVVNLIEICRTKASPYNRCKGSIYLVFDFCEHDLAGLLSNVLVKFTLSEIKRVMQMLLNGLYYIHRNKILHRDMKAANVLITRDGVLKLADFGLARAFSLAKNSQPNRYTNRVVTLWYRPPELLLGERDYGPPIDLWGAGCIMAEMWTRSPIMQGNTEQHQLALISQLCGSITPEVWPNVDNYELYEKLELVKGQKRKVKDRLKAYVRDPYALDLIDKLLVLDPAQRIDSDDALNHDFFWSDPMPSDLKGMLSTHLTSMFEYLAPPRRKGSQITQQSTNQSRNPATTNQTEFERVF

[16] = system: NCI-H460; assay: Induction of apoptosis in human NCI-H460 cells assessed as live cells at 1 uM after 48 hrs by annexin V-FITC/propidium iodide staining based flow cytometry (reference value: 97.3%); format: functional
[17] = system: T47D; assay: Cytotoxicity against human T47D cells assessed as reduction in cell viability after 72 hrs by CCK8 assay; format: functional, cell-based
[18] = system: T47D; assay: Induction of apoptosis in human T47D cells assessed as caspase-3 cleavage after 48 hrs by Western blot method; format: functional, cell-based
Outline: (§2)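 Cells were treated with or without test agent, alongside a control, for 48h. They were then lysed and analysed by Western blot for Bcl-2 protein and cleaved caspase 3.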

[19] = system: MDA-MB-231; assay: Induction of apoptosis in human MDA-MB-231 cells after 48 hrs by annexin V-FITC/propidium iodide staining based flow cytometry; format: functional, cell-based
[20] = system: HepG2; assay: Induction of apoptosis in human HepG2 cells assessed as live cells at 1 uM after 48 hrs by annexin V-FITC/propidium iodide staining based flow cytometry (reference value: 96.7%); format: functional
[21] = system: HepG2; assay: Cell cycle arrest in human HepG2 cells assessed as decrease in S-phase at 625 nM after 24 hrs by propidium iodide staining based flow cytometry; format: functional; outline: as §1
[22] = Lipophilicity, log P of the compound by HPLC based shake flask method; format: physicochemical
[23] = system: HepG2; assay: Induction of apoptosis in human HepG2 cells assessed as late apoptotic cells at 10 uM after 48 hrs by annexin V-FITC/propidium iodide staining based flow cytometry (reference value: 0.64%); format: functional
[24] = biological target: T1, Histone deacetylase 1; assay: Inhibition of HDAC1 in human A549 cells assessed as increase in p53 phosphorylation at Ser15 residue at 1 to 5 uM after 48 hrs by Western blot method; format: cell-based
[25] = system: 4T1; assay: Antitumor activity against mouse Fluc-labeled 4T1 cells implanted in Balb/c mouse assessed as tumor growth inhibition at 90 mg/kg, po administered daily via gavage for 18 days by bioluminescence assay relative to control; format: functional; details: 4T1, po, 432 h, read-out: TGI
Outline: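 Fluc-labelled 4T1 cells (lentiviral transduction) were implanted orthotopically into the mammary fat pads of female BALB/c mice aged 6–8 weeks. Treatment started once tumours averaged 100 mm3, given daily by oral gavage. Tumour burden was followed by bioluminescence imaging of Fluc reporter expression.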

[26] = system: MDA-MB-231; assay: Induction of apoptosis in human MDA-MB-231 cells assessed as caspase-3 cleavage after 48 hrs by Western blot method; format: functional, cell-based; outline: as §2
[27] = system: NCI-H460; assay: Induction of apoptosis in human NCI-H460 cells assessed as caspase-3 cleavage after 48 hrs by Western blot method; format: functional, cell-based; outline: as §2
[28] = system: 4T1; assay: Antitumor activity against mouse Fluc-labeled 4T1 cells implanted in Balb/c mouse assessed as tumor growth inhibition administered ip daily for 18 days measured after 8 to 25 days by bioluminescence assay; format: functional, organism-based
Outline: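 Luciferase (Fluc) reporter introduced into 4T1 cells by lentiviral transduction. Cells implanted orthotopically into mammary fat pads of female BALB/c mice aged 6–8 weeks. Once tumours averaged 100 mm3, dosing was daily by IP injection. Bioluminescence imaging was done at days 8 and 25 to reflect viable tumour cell number. Tumour weight was recorded at study end.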

[29] = system: Hep 3B2; assay: Induction of apoptosis in human Hep3B cells assessed as early apoptotic cells at 5 uM after 48 hrs by annexin V-FITC/propidium iodide staining based flow cytometry (reference value: 1.91%); format: functional
[30] = biological target: CDK9/cyclin T1 (Homo sapiens, UniProt P50750); assay: Inhibition of recombinant human full length C-terminal 6His-tagged CDK9/Cyclin-T1 co-expressed in baculovirus infected sf21 cells using PDKtide substrate in presence of [gamma33P]ATP after 10 mins by scintillation counting method
CDK9/cyclin T1, sequence (O60563 whole entry): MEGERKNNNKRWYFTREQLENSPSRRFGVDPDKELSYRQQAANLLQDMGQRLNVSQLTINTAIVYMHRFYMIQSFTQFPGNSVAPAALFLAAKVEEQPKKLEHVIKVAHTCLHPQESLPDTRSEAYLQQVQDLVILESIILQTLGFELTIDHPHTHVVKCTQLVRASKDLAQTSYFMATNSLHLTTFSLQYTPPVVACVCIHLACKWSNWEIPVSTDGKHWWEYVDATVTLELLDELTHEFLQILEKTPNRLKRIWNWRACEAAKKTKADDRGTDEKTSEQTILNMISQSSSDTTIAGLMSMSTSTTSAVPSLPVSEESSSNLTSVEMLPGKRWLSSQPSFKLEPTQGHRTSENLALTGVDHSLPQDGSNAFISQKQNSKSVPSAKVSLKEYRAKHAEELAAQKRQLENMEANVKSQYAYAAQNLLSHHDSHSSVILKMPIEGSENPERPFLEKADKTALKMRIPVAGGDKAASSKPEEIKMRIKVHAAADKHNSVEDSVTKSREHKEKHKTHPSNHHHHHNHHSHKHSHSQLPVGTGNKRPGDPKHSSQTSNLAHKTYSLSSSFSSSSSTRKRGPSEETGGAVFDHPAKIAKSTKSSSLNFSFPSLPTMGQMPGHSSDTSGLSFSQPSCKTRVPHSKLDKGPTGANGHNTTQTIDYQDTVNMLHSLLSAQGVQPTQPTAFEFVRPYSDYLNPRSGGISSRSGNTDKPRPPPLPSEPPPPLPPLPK
CDK9/cyclin T1, sequence (P50750 whole entry): as the sequence (P50750 whole entry, looked up) above

[31] = system: NCI-H460; assay: Induction of apoptosis in human NCI-H460 cells assessed as reduction in Bcl2 protein expression after 48 hrs by Western blot method; format: functional, cell-based; outline: as §2
[32] = system: A549; assay: Induction of apoptosis in human A549 cells assessed as late apoptotic cells at 5 uM after 48 hrs by annexin V-FITC/propidium iodide staining based flow cytometry (reference value: 0.88%); format: functional

MRT inf [1]: 20.3 h
solubility [4]: Insoluble
half-life [5]: 9.65 h
inhibition [6]: Active
inhibition [7]: Active
AUC(0-inf) [9]: 1130 ng·h/mL
inhibition [13]: Active
inhibition [15]: Active
logP [22]: 2.62
inhibition [24]: Active
IC50 [30]: 0.009 µM
Structure (SMILES): CN(C)C(=O)c1cc2cnc(Nc3ccc(NC(=O)CCCCCCC(=O)NO)cc3)nc2n1C1CCCC1
Activity [2]: 3.3%
IC50 [3]: 1.87 µM
Activity [8]: 80.5%
Activity [10]: 88.3%
Activity [11]: Dose-dependent effect
Activity [12]: Active
Activity [14]: Active
Activity [16]: 97%
IC50 [17]: 2.59 µM
Activity [18]: Active
Activity [19]: Dose-dependent effect
Activity [20]: 87.4%
Activity [21]: Active
Activity [23]: 11.7%
inhibition in vivo at 90 mg/kg [25]: 70.3%
Activity [26]: Active
Activity [27]: Active
TGI [28]: Dose-dependent effect
Activity [29]: 6.52%
Activity [31]: Active
Activity [32]: 13%
